# Screening results (PubChem)
# CHOP inh = CHOP inhibition in unfolded protein response; inhibition, % at 10 µM; 3.8% of 220,000 active; CHO-K1 CHOP-promoter luciferase, tunicamycin-induced, 15-18 h; AID 2732;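 active means compounds that reduced the stress-induced luciferase reporter signal by more than about 70% of percent inhibition, limit read from the data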;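 further: 0% = tunicamycin plus vehicle and 100% = wells without tunicamycin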
# Mdm2 ligase inh = blocks human Mdm2 ubiquitin ligase activity | cell-based MDM2 ubiquitination luciferase reporter, 2 h; 0 = plate control, 100 = twice control, blank-subtracted | 0.11% of 210,000 active | Q00987 | AID 1230 | signal enhancement, % at 5 µM;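 active means signal enhancement of 30% or more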;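 further: luminescence tracks abundance of the self-degrading MDM2-luciferase fusion protein; higher signal means inhibition of MDM2 E3 ligase activity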
#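 test system = mammalian cells stably expressing self-ubiquitinating, self-degrading MDM2 E3–luciferase fusion | quantity = 2000 cells/well | incubation = cell settling 4 h, compound treatment 2 h, both 37 °C | signal = luminescence with SteadyLite reagent, 15 min at room temperature | evaluation = % enhancement relative to plate controls after blank subtraction | benchmarks = plate controls and plate blanks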
# S1P3 antag = S1P3 (human) receptor antagonism; Q99500; CHO S1P3 NFAT-BLA reporter, FRET fluorescence, antagonist mode; inhibition, % at 4.98 µM; 0.27% of 170,000 active; AID 485;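 active means inhibition above the plate cutoff, the mean inhibition of test wells on that plate plus 3 SD, cut at about 28% in these data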;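 further: cells challenged with S1P at its EC80 of 0.8 µM; blue over green emission ratio from cleaved BLA substrate after 4 h stimulation; 0% = S1P-stimulated wells and 100% = unstimulated DMSO-only wells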
# Target sequence (Q99500 whole entry, looked up): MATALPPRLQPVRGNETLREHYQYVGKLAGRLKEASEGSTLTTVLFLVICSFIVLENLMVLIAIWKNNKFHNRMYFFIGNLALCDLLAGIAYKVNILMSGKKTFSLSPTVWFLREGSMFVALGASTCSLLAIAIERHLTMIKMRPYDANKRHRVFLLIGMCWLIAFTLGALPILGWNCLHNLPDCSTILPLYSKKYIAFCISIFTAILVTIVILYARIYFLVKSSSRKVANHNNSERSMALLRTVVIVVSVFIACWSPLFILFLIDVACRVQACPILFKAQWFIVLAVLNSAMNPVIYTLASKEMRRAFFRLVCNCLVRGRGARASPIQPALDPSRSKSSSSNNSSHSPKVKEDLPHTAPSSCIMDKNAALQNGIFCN
# Hsp70 activator = transcriptional activators of Hsp70; 0.04% of 200,000 active; activation, % at 10 µM; HeLa Hsp70 promoter luciferase reporter, luminescence; scaled: vehicle 0, proteasome-inhibitor control 100%;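 active means activation above the mean across all tested compounds plus 3 SD, cutoff set per campaign, cut at about 5.5% in these data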;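 further: 100% = MG132 at 30 µM as the positive control and 0% = DMSO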
# Numbers without * were called inactive; . = not tested or not shown. Shown are actives, neighbours in structure and some others; about 4% of the full set was active somewhere.
SMILES,CHOP inh,Mdm2 ligase inh,S1P3 antag,Hsp70 activator
NC(=S)n1[nH]c(-c2ccc([N+](=O)[O-])cc2)c(N=Nc2ccccc2[N+](=O)[O-])c1=O,85*,-6,9,0
C(=C\c1ccccc1)/CN1CCN(c2ncnc3c2oc2ccccc23)CC1,94*,-24,.,0
COCc1cc(C)nc(NC2CCCCC2)c1C#N,82*,-6,-13,0
N#Cc1c(N)nc2c(c1-c1ccc3c(c1)OCO3)CCCCCC2,86*,-12,.,0
FC(F)(F)c1ccc(C2Nc3cccc4cccc(c34)N2)cc1,87*,-14,-29,0
O=C1NN(c2ccccc2)C(=O)/C1=C/c1ccc(-c2ccc(Cl)c(C(=O)O)c2)o1,25,-8,3,0
O=C(Nc1ccccc1NC(=O)c1ccco1)c1ccco1,-3,-13,69*,0
Cc1cc(C)cc(N(CC(=O)N2CCN(c3ccccc3)CC2)S(=O)(=O)c2c(C)noc2C)c1,76*,-13,32,0
O=C(COC(=O)c1cccnc1Cl)Nc1cc(S(=O)(=O)N2CCCCC2)ccc1Cl,39,-8,1,0
O=C(CSc1nc2ccccc2c(=O)n1Cc1ccc(F)cc1)NCc1cccs1,82*,13,-6,0
CC(C)C(=O)N=c1sc2cc(F)cc(F)c2n1C,85*,-7,-20,0
C=C1C(=O)[C@@]23[C@H](O)C[C@@H]4C(C)(C)CC[C@H](O)[C@@]4(C)[C@@H]2CC[C@@H]1[C@H]3O,98*,.,0,0
C=C(C)c1cccc(C(C)(C)NC(=O)Nc2ccc(Cl)cn2)c1,78*,-9,3,0
O=C(c1cc(-c2ccco2)nn1-c1cccc(Cl)c1)N1CCCCC1,71*,3,10,0
CCn1c2ccccc2c2nc3ccccc3nc21,42,-19,4,0
CCOC(=O)c1c(NC(=O)COc2cccc3c2CCN(CC)C3=O)sc2c1CCC2,78*,-3,0,-1
O=C(Nc1cccc(C(F)(F)F)c1)n1cc(-c2ccccn2)c(N2CCOCC2)n1,38,-7,-1,0
COC(=O)C1=C(C)N=C2SC(C#N)=C(N)N2C1c1cc(OC)c(OC)c(OC)c1 (stereo unspecified),3,-11,.,0
Cc1cc(C)cc(NC(=O)c2nnn(Cc3cc(C)ccc3C)c2N)c1,93*,-16,34,0
CCc1ccc(NS(=O)(=O)c2ccc(OC)c(C)c2)cc1,85*,-11,.,0
CC1=CC(=O)c2ccccc2C1=O,33,.,-4,0
O=C(O)CCNS(=O)(=O)c1ccc2c(c1)OCCCO2,-1,-29,2,0
O=C(Nc1ccc2nc(-c3cccs3)c(-c3cccs3)nc2c1)NC1CC1,92*,-18,.,0
CCCCNS(=O)(=O)c1ccc2nc(-c3cccnc3)cc(C(=O)NC(C)CC)c2c1 (stereo unspecified),101*,.,-14,0
CC(C)c1nc2sc3c(NCc4ccco4)ncnc3c2c2c1COC(C)(C)C2,78*,-15,.,0
SMILES,CHOP inh,Mdm2 ligase inh,S1P3 antag,Hsp70 activator
O=C(Nc1ccccc1N1CCN(c2ccc(F)cc2)CC1)c1ccccc1,9,-17,62*,0
O=C(CS(=O)(=O)c1ccccc1)Nc1nc(-c2ccccc2)cs1,40,-5,24,0
Cc1cc(Cl)ccc1OCC(=O)N/N=C1\CC2C=CCC12 (stereo unspecified),26,5,12,0
CCOC(=O)c1sc(=NC(=O)c2ccco2)n(C)c1C,7,10,-15,0
O=C(Nc1ccc2c(c1)CCC2)C1CCN(c2c3c(nc4ncnn24)CCC3)CC1,.,-9,11,0
CCc1cccc(CC)c1NC(=O)COC(=O)c1cccc(S(=O)(=O)N2CCc3ccccc3C2)c1,26,-4,10,0
Cc1ccc(-c2noc(CN3CCN(c4ccccc4F)CC3)n2)cc1,74*,-11,-4,0
O=C1CCC2S/C(=C/Nc3ccc(C(F)(F)F)cc3)C(=O)N12 (stereo unspecified),95*,-6,-6,-1
Cc1cccc(N2CCN(C(=O)Cc3cn(C)c4ccccc34)CC2)c1C,82*,-10,.,-1
Cc1c(Cl)cccc1NC(=S)N1CCc2ccccc2C1,21,-7,-7,-1
CCCc1nc(SCc2ccccn2)c2c(=O)n(C)c(=O)n(C)c2n1,70*,-7,17,0
CC(C)(C)C1CCc2c(sc3nc(SCC(=O)O)nc(N)c23)C1 (stereo unspecified),65,-4,7,.
CCCCCCCC(=O)N/N=C/c1ccncc1,1,-13,-17,.
O=C(Nc1nccs1)c1c(O)c2cccc3c2n(c1=O)CCC3,108*,1,-15,0
CNS(=O)(=O)c1cccc(C(=O)OCC(=O)N2CCc3ccccc3C2)c1,-9,-5,.,0
CCOC(=O)Cn1nc(C)c(NC(=O)COc2ccc(C)c(C)c2)c1C,0,.,-6,.
CC1CC(=O)Nc2ccccc2N1C(=O)CN1CCN(c2ccccc2)CC1 (stereo unspecified),80*,1,-21,0
COc1ccc2c(c1)C(C)=CC(C)(C)N2C(=O)C(C)N1C(=O)c2ccccc2C1=O (stereo unspecified),4,5,-19,0
CCOc1ccc2nc(NC(=O)C3CCCN(S(=O)(=O)c4c(C)noc4C)C3)sc2c1 (stereo unspecified),-21,2,19,.
CCOC(=O)c1c(-c2ccc(-c3ccccc3)cc2)csc1NC(=O)C1C2CCC(O2)C1C(=O)O (stereo unspecified),88*,-5,.,0
CCCCOC(=O)n1c(=S)oc2cc(Cl)ccc21,31,-17,.,0
NS(=O)(=O)c1cccc(NS(=O)(=O)c2ccc(/C=C/C(=O)OCC(=O)c3ccccc3)cc2)c1,7,-13,-15,0
NC(=O)/C(=C\c1ccccc1)NC(=O)c1ccc(NC(=O)c2ccccc2)cc1,7,-7,-3,.
COC(=O)CCCCCN1C(=O)/C(=C\c2ccncc2)SC1=S,20,-19,-10,.
Cc1cc(C)c(NS(=O)(=O)c2ccc3c(c2)NC(=O)CC(=O)N3)c(C)c1,2,-6,0,0
SMILES,CHOP inh,Mdm2 ligase inh,S1P3 antag,Hsp70 activator
Cc1cc(C)c(S(=O)(=O)NCc2ccc3c(c2)cc(C)n3C)c(C)c1,71*,-5,.,0
COc1cccc(-c2[nH]nc3c2C(c2ccsc2)C(C#N)=C(N)O3)c1 (stereo unspecified),13,31*,.,0
CCOC(=O)CC1C(=O)NCCN1S(=O)(=O)c1ccc(Br)cc1 (stereo unspecified),4,-12,-18,0
COC(=O)C1(C)Cc2cc(OC(C)=O)c(OC(C)=O)cc2N1 (stereo unspecified),-5,.,-3,.
Nc1sc(-c2ccccc2)cc1-c1n[nH]c(=S)n1C1CCCCC1,-20,-11,-1,.
COCCn1c(N)c(C(=O)NS(=O)(=O)c2ccc(C)cc2)c(=O)[nH]c1=O,2,-13,1,1
COc1ccccc1C(=O)Nc1ccc(N2CCN(C(C)=O)CC2)cc1,77*,2,-15,0
